Assay results reported in ChEMBL document CHEMBL1155238, “Synthesis and antimycobacterial activity of N'-[(E)-(monosubstituted-benzylidene)]-2-pyrazinecarbohydrazide derivatives” (Eur J Med Chem, 2009).
≈ marks a conversion by molar mass, not a printed value.

Columns and labels:
[1] = Cytotoxicity against mouse J774 cells assessed as cell viability at 50 ug/ml after 48 hrs by MTT assay; assay type: cell-based; conditions: read-out: Activity
[2] = Cytotoxicity against mouse J774 cells assessed as cell viability at 150 ug/ml after 48 hrs by MTT assay; assay type: cell-based; conditions: read-out: Activity
[3] = Cytotoxicity against Mycobacterium bovis Bacillus Calmette-Guerin infected mouse J774 cells assessed as cell viability at 50 ug/ml after 48 hrs by MTT assay; assay type: cell-based; conditions: read-out: Activity
[4] = Cytotoxicity against mouse J774 cells assessed as cell viability at 100 ug/ml after 48 hrs by MTT assay; assay type: cell-based; conditions: read-out: Activity
Method in brief: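 Uninfected J774 macrophages seeded at 2.5 × 10^6 cells/well for 24 h (5% CO2, 37 °C); non-adherent cells washed off with RPMI 1640, 10% FBS, gentamicin 25 µg/mL. Adherent cells given compound (1.0, 10.0, 100 µg/mL) in triplicate for 48 h. Medium was the live control, 3% tween 20 the dead control. MTT for 4 h, DMSO solubilization, absorbance at 540 nm, % viability.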

[5] = Cytotoxicity against Mycobacterium bovis Bacillus Calmette-Guerin infected mouse J774 cells assessed as cell viability at 150 ug/ml after 48 hrs by MTT assay; assay type: cell-based; conditions: read-out: Activity
[6] = test system: Mycobacterium tuberculosis; assay: Antimycobacterial activity against Mycobacterium tuberculosis H37Rv ATCC 27294 after 5 days by microplate Alamar blue assay; assay type: functional; conditions: H37Rv ATCC 27294, 120 h
Method in brief: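 M. tuberculosis ATCC 27294 in Middlebrook 7H9 broth with compounds serially diluted on the plate (final 0.01–100 µg/mL). Incubated at 37 °C for five days, then a 1:1 Alamar Blue/10% tween 80 mix was added for 24 h. Blue read as no growth, pink as growth. MIC is the lowest concentration preventing the blue-to-pink change.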

[7] = Cytotoxicity against Mycobacterium bovis Bacillus Calmette-Guerin infected mouse J774 cells assessed as cell viability at 100 ug/ml after 48 hrs by MTT assay; assay type: cell-based; conditions: read-out: Activity
Method in brief: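 J774 macrophages seeded at 2.5 × 10^6 cells/well for 24 h (5% CO2, 37 °C); non-adherent cells washed off with RPMI 1640, 10% FBS, gentamicin 25 µg/mL. Adherent cells infected with BCG (2.5 × 10^6 UFC/well), then given compound (1.0, 10.0, 100 µg/mL) in triplicate for 48 h. Medium was the live control, 3% tween 20 the dead control. MTT for 4 h, DMSO solubilization, A540, % viability.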

N#Cc1cccc(/C=N/NC(=O)c2cnccn2)c1
viability at 48 h, 50 ug/ml [1]: 100% | viability at 48 h, 150 ug/ml [2]: 100% | viability at 48 h, 50 ug/ml [3]: 100% | viability at 48 h, 100 ug/ml [4]: 100% | viability at 48 h, 150 ug/ml [5]: 89% | MIC [6]: 50 µg/mL (≈ 199 µM) | viability at 48 h, 100 ug/ml [7]: 98%

O=C(N/N=C/c1ccc(F)cc1)c1cnccn1
viability at 48 h, 50 ug/ml [1]: 78% | viability at 48 h, 150 ug/ml [2]: 71% | viability at 48 h, 100 ug/ml [4]: 69%

O=C(N/N=C/c1cccc(O)c1)c1cnccn1
viability at 48 h, 50 ug/ml [1]: 100% | viability at 48 h, 150 ug/ml [2]: 88% | viability at 48 h, 50 ug/ml [3]: 73% | viability at 48 h, 100 ug/ml [4]: 100% | viability at 48 h, 150 ug/ml [5]: 57% | viability at 48 h, 100 ug/ml [7]: 64%

O=C(N/N=C/c1ccc(Cl)cc1)c1cnccn1
viability at 48 h, 50 ug/ml [1]: 83% | viability at 48 h, 150 ug/ml [2]: 56% | viability at 48 h, 100 ug/ml [4]: 64%

O=C(N/N=C/c1ccc(O)cc1)c1cnccn1
viability at 48 h, 50 ug/ml [1]: 100% | viability at 48 h, 150 ug/ml [2]: 80% | viability at 48 h, 50 ug/ml [3]: 100% | viability at 48 h, 100 ug/ml [4]: 81% | viability at 48 h, 150 ug/ml [5]: 91% | viability at 48 h, 100 ug/ml [7]: 72%

NC(=O)c1cnccn1 [PYRAZINAMIDE]
viability at 48 h, 50 ug/ml [1]: 100% | viability at 48 h, 150 ug/ml [2]: 100% | viability at 48 h, 50 ug/ml [3]: 92% | viability at 48 h, 100 ug/ml [4]: 100% | viability at 48 h, 150 ug/ml [5]: 67% | MIC [6]: > 100 µg/mL | viability at 48 h, 100 ug/ml [7]: 87%

O=C(N/N=C/c1ccccc1F)c1cnccn1
viability at 48 h, 50 ug/ml [1]: 100% | viability at 48 h, 150 ug/ml [2]: 81% | viability at 48 h, 50 ug/ml [3]: 100% | viability at 48 h, 100 ug/ml [4]: 100% | viability at 48 h, 150 ug/ml [5]: 88% | MIC [6]: 100 µg/mL (≈ 409 µM) | viability at 48 h, 100 ug/ml [7]: 80%

O=C(N/N=C/c1ccccc1[N+](=O)[O-])c1cnccn1
viability at 48 h, 50 ug/ml [1]: 90% | viability at 48 h, 150 ug/ml [2]: 46% | viability at 48 h, 50 ug/ml [3]: 100% | viability at 48 h, 100 ug/ml [4]: 59% | viability at 48 h, 150 ug/ml [5]: 88% | MIC [6]: 50 µg/mL (≈ 184 µM) | viability at 48 h, 100 ug/ml [7]: 94%

O=C(N/N=C/c1cccc(Cl)c1)c1cnccn1
viability at 48 h, 50 ug/ml [1]: 100% | viability at 48 h, 150 ug/ml [2]: 100% | viability at 48 h, 50 ug/ml [3]: 100% | viability at 48 h, 100 ug/ml [4]: 100% | viability at 48 h, 150 ug/ml [5]: 94% | MIC [6]: 50 µg/mL (≈ 192 µM) | viability at 48 h, 100 ug/ml [7]: 96%

O=C(N/N=C/c1ccccc1Cl)c1cnccn1
viability at 48 h, 50 ug/ml [1]: 70% | viability at 48 h, 150 ug/ml [2]: 69% | viability at 48 h, 100 ug/ml [4]: 66%

O=C(N/N=C/c1ccc(Br)cc1)c1cnccn1
viability at 48 h, 50 ug/ml [1]: 100% | viability at 48 h, 150 ug/ml [2]: 94% | viability at 48 h, 50 ug/ml [3]: 52% | viability at 48 h, 100 ug/ml [4]: 100% | viability at 48 h, 150 ug/ml [5]: 54% | viability at 48 h, 100 ug/ml [7]: 56%

CCN(CC)c1ccc(/C=N/NC(=O)c2cnccn2)cc1
viability at 48 h, 50 ug/ml [1]: 97% | viability at 48 h, 150 ug/ml [2]: 93% | viability at 48 h, 50 ug/ml [3]: 85% | viability at 48 h, 100 ug/ml [4]: 92% | viability at 48 h, 150 ug/ml [5]: 78% | viability at 48 h, 100 ug/ml [7]: 84%

O=C(N/N=C/c1ccccc1Br)c1cnccn1
viability at 48 h, 50 ug/ml [1]: 98% | viability at 48 h, 150 ug/ml [2]: 91% | viability at 48 h, 50 ug/ml [3]: 73% | viability at 48 h, 100 ug/ml [4]: 100% | viability at 48 h, 150 ug/ml [5]: 52% | viability at 48 h, 100 ug/ml [7]: 64%

COc1ccccc1/C=N/NC(=O)c1cnccn1
viability at 48 h, 50 ug/ml [1]: 97% | viability at 48 h, 150 ug/ml [2]: 97% | viability at 48 h, 50 ug/ml [3]: 87% | viability at 48 h, 100 ug/ml [4]: 100% | viability at 48 h, 150 ug/ml [5]: 56% | viability at 48 h, 100 ug/ml [7]: 54%

O=C(N/N=C/c1cccc(Br)c1)c1cnccn1
viability at 48 h, 50 ug/ml [1]: 100% | viability at 48 h, 150 ug/ml [2]: 93% | viability at 48 h, 50 ug/ml [3]: 87% | viability at 48 h, 100 ug/ml [4]: 100% | viability at 48 h, 150 ug/ml [5]: 56% | viability at 48 h, 100 ug/ml [7]: 96%

N#Cc1ccc(/C=N/NC(=O)c2cnccn2)cc1
viability at 48 h, 50 ug/ml [1]: 100% | viability at 48 h, 150 ug/ml [2]: 100% | viability at 48 h, 50 ug/ml [3]: 100% | viability at 48 h, 100 ug/ml [4]: 100% | viability at 48 h, 150 ug/ml [5]: 100% | MIC [6]: > 100 µg/mL | viability at 48 h, 100 ug/ml [7]: 98%

O=C(N/N=C/c1cccc([N+](=O)[O-])c1)c1cnccn1
viability at 48 h, 50 ug/ml [1]: 100% | viability at 48 h, 150 ug/ml [2]: 76% | viability at 48 h, 50 ug/ml [3]: 92% | viability at 48 h, 100 ug/ml [4]: 85% | viability at 48 h, 150 ug/ml [5]: 72% | MIC [6]: 100 µg/mL (≈ 369 µM) | viability at 48 h, 100 ug/ml [7]: 92%

O=C(N/N=C/c1ccccc1)c1cnccn1
viability at 48 h, 50 ug/ml [1]: 100% | viability at 48 h, 150 ug/ml [2]: 100% | viability at 48 h, 50 ug/ml [3]: 100% | viability at 48 h, 100 ug/ml [4]: 75% | viability at 48 h, 150 ug/ml [5]: 80% | MIC [6]: > 100 µg/mL | viability at 48 h, 100 ug/ml [7]: 88%

COc1cccc(/C=N/NC(=O)c2cnccn2)c1
viability at 48 h, 50 ug/ml [1]: 100% | viability at 48 h, 150 ug/ml [2]: 97% | viability at 48 h, 50 ug/ml [3]: 100% | viability at 48 h, 100 ug/ml [4]: 100% | viability at 48 h, 150 ug/ml [5]: 87% | MIC [6]: > 100 µg/mL | viability at 48 h, 100 ug/ml [7]: 98%

CCOc1ccc(/C=N/NC(=O)c2cnccn2)cc1
viability at 48 h, 50 ug/ml [1]: 100% | viability at 48 h, 150 ug/ml [2]: 100% | viability at 48 h, 50 ug/ml [3]: 90% | viability at 48 h, 100 ug/ml [4]: 98% | viability at 48 h, 150 ug/ml [5]: 88% | MIC [6]: > 100 µg/mL | viability at 48 h, 100 ug/ml [7]: 85%

O=C(N/N=C/c1cccc(F)c1)c1cnccn1
viability at 48 h, 50 ug/ml [1]: 49% | viability at 48 h, 150 ug/ml [2]: 40% | viability at 48 h, 100 ug/ml [4]: 46%

CCOc1cccc(/C=N/NC(=O)c2cnccn2)c1
viability at 48 h, 50 ug/ml [1]: 74% | viability at 48 h, 150 ug/ml [2]: 69% | viability at 48 h, 100 ug/ml [4]: 71%

CN(C)c1ccc(/C=N/NC(=O)c2cnccn2)cc1
viability at 48 h, 50 ug/ml [1]: 93% | viability at 48 h, 150 ug/ml [2]: 89% | viability at 48 h, 50 ug/ml [3]: 80% | viability at 48 h, 100 ug/ml [4]: 87% | viability at 48 h, 150 ug/ml [5]: 71% | viability at 48 h, 100 ug/ml [7]: 73%

COc1ccc(/C=N/NC(=O)c2cnccn2)cc1
viability at 48 h, 50 ug/ml [1]: 74% | viability at 48 h, 150 ug/ml [2]: 55% | viability at 48 h, 100 ug/ml [4]: 55%

O=C(N/N=C/c1ccc([N+](=O)[O-])cc1)c1cnccn1
viability at 48 h, 50 ug/ml [1]: 50% | viability at 48 h, 150 ug/ml [2]: 44% | viability at 48 h, 100 ug/ml [4]: 44%

N#Cc1ccccc1/C=N/NC(=O)c1cnccn1
viability at 48 h, 50 ug/ml [1]: 92% | viability at 48 h, 150 ug/ml [2]: 70% | viability at 48 h, 50 ug/ml [3]: 80% | viability at 48 h, 100 ug/ml [4]: 75% | viability at 48 h, 150 ug/ml [5]: 75% | viability at 48 h, 100 ug/ml [7]: 73%

O=C(N/N=C/c1ccccc1O)c1cnccn1
viability at 48 h, 50 ug/ml [1]: 1% | viability at 48 h, 150 ug/ml [2]: 0% | viability at 48 h, 100 ug/ml [4]: 0.3%
